According to ChEMBL document CHEMBL3102723, “Design, synthesis and anti-inflammatory evaluation of novel 5-benzylidene-3,4-dihalo-furan-2-one derivatives” (Eur J Med Chem, 2014):
Calls of active or inactive are those of the source. No cut-off for these calls is given here.

Key:
[1] = test system: RAW264.7; assay: Antiinflammatory activity in mouse RAW264.7 cells assessed as inhibition of LPS-induced nitric oxide release at 10 uM treated 2 hrs before LPS challenge measured after 48 hrs by Griess assay relative to control; format: functional
[2] = test system: RAW264.7; assay: Antiinflammatory activity in mouse RAW264.7 cells assessed as inhibition of LPS-induced TNF-alpha release at 10 uM treated 2 hrs before LPS challenge measured after 12 hrs by ELISA (reference value: 11.8 +/- 1.2 pg/ml); format: functional
[3] = test system: RAW264.7; assay: Antiinflammatory activity in mouse RAW264.7 cells assessed as inhibition of LPS-induced IL-6 release at 10 uM treated 2 hrs before LPS challenge measured by ELISA; format: functional, cell-based; conditions: TDE = time-dependent effect
[4] = test system: RAW264.7; assay: Antiinflammatory activity in mouse RAW264.7 cells assessed as inhibition of LPS-induced TNF-alpha release at 10 uM treated 2 hrs before LPS challenge measured after 24 hrs by ELISA (reference value: 38.3 +/- 3.3 pg/ml); format: functional
[5] = test system: RAW264.7; assay: Antiinflammatory activity in mouse RAW264.7 cells assessed as inhibition of LPS-induced IL-6 release at 10 uM treated 2 hrs before LPS challenge measured after 12 hrs by ELISA (reference value: 13.9 +/- 2.6 pg/ml); format: functional
[6] = test system: RAW264.7; assay: Antiinflammatory activity in mouse RAW264.7 cells assessed as inhibition of LPS-induced TNF-alpha release at 10 uM treated 2 hrs before LPS challenge measured by ELISA; format: functional, cell-based; conditions: TDE = time-dependent effect
[7] = test system: RAW264.7; assay: Antiinflammatory activity in mouse RAW264.7 cells assessed as inhibition of LPS-induced IL-6 release at 10 uM treated 2 hrs before LPS challenge measured after 24 hrs by ELISA (reference value: 45.1 +/- 5.6 pg/ml); format: functional
[8] = test system: RAW264.7; assay: Antiinflammatory activity in mouse RAW264.7 cells assessed as inhibition of LPS-induced TNF-alpha release at 10 uM treated 2 hrs before LPS challenge measured after 6 hrs by ELISA (reference value: 5.9 +/- 0.5 pg/ml); format: functional
[9] = test system: RAW264.7; assay: Antiinflammatory activity in mouse RAW264.7 cells assessed as inhibition of LPS-induced IL-6 release at 10 uM treated 2 hrs before LPS challenge measured after 6 hrs by ELISA (reference value: 7.2 +/- 0.9 pg/ml); format: functional
[10] = Cytotoxicity against mouse RAW264.7 cells assessed as cell viability at 10 uM after 48 hrs by MTT assay relative to control; format: cell-based; conditions: read-out: Activity
In short: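 MTT assay. RAW264.7 cells at 4 × 10^3 cells/well, cultured 16 h, then exposed to compounds diluted in DMEM for 48 h. MTT (0.5 mg/mL) added for 4 h, formazan dissolved in DMSO, OD570 read. Viability = compound OD570/blank OD570 × 100%, with the medium-only blank set as 100%. Three independent experiments.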

[11] = biological target: T1, Peroxisome proliferator-activated receptor gamma (Mus musculus) (UniProt P37238); assay: Inhibition of PPARgamma in mouse RAW264.7 cells assessed as inhibition of LPS-induced p38 MAPK phosphorylation at 10 uM after 4 hrs by Western blot analysis in presence of PPARgamma antagonist GW9662; format: cell-based
T1 sequence (whole entry): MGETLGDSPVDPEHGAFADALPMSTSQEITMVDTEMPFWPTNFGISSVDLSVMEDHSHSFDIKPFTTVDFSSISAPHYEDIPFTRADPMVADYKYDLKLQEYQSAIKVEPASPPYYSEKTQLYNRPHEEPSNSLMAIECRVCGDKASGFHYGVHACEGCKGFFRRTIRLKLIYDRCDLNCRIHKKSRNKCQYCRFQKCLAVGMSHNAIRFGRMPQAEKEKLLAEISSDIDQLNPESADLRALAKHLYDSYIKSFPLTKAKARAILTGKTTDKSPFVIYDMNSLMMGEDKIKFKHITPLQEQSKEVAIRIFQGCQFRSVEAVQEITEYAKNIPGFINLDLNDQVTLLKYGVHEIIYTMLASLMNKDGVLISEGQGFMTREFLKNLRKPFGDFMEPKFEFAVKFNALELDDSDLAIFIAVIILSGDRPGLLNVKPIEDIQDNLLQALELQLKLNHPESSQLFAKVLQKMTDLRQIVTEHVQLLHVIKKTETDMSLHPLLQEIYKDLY
In short: (§1)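 RAW264.7 cells at 2 × 10^6 per well, cultured 18 h, then given fresh medium with compounds plus 500 ng/mL LPS for 4 h, with GW9662 at 5 where included. Lysates clarified at 14,000 × g, protein by BCA, equal loads on SDS-PAGE. Blots blocked in 5% milk/TBST, primary antibodies 1:1000 overnight, secondary 1:1000 90 min, ECL detection. Means ± SD (n = 3).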

[12] = biological target: T1, Peroxisome proliferator-activated receptor gamma (Mus musculus); assay: Inhibition of PPARgamma in mouse RAW264.7 cells assessed as inhibition of LPS-induced p38 MAPK phosphorylation at 10 uM after 4 hrs by Western blot analysis; format: cell-based; in short: as §1
[13] = biological target: T1, Peroxisome proliferator-activated receptor gamma (Mus musculus); assay: Inhibition of PPARgamma in mouse RAW264.7 cells assessed as inhibition of LPS-induced JNK phosphorylation at 10 uM after 4 hrs by Western blot analysis in presence of PPARgamma antagonist GW9662; format: cell-based; in short: as §1
[14] = biological target: T1, Peroxisome proliferator-activated receptor gamma (Mus musculus); assay: Inhibition of PPARgamma in mouse RAW264.7 cells assessed as inhibition of LPS-induced IkappaBalpha phosphorylation at 10 uM after 4 hrs by Western blot analysis in presence of PPARgamma antagonist GW9662; format: cell-based; in short: as §1
[15] = biological target: T1, Peroxisome proliferator-activated receptor gamma (Mus musculus); assay: Inhibition of PPARgamma in mouse RAW264.7 cells assessed as inhibition of LPS-induced IkappaBalpha phosphorylation at 10 uM after 4 hrs by Western blot analysis; format: cell-based; in short: as §1
[16] = biological target: T1, Peroxisome proliferator-activated receptor gamma (Mus musculus); assay: Inhibition of PPARgamma in mouse RAW264.7 cells assessed as inhibition of LPS-induced NF-kappaB 65 phosphorylation at 10 uM after 4 hrs by Western blot analysis; format: cell-based; in short: as §1
[17] = biological target: T1, Peroxisome proliferator-activated receptor gamma (Mus musculus); assay: Inhibition of PPARgamma in mouse RAW264.7 cells assessed as inhibition of LPS-induced NF-kappaB 65 phosphorylation at 10 uM after 4 hrs by Western blot analysis in presence of PPARgamma antagonist GW9662; format: cell-based; in short: as §1
[18] = biological target: T1, Peroxisome proliferator-activated receptor gamma (Mus musculus); assay: Inhibition of PPARgamma in mouse RAW264.7 cells assessed as inhibition of LPS-induced ERK1/2 phosphorylation at 10 uM after 4 hrs by Western blot analysis; format: cell-based; in short: as §1
[19] = biological target: T1, Peroxisome proliferator-activated receptor gamma (Mus musculus); assay: Inhibition of PPARgamma in mouse RAW264.7 cells assessed as inhibition of LPS-induced ERK1/2 phosphorylation at 10 uM after 4 hrs by Western blot analysis in presence of PPARgamma antagonist GW9662; format: cell-based; in short: as §1
[20] = biological target: T1, Peroxisome proliferator-activated receptor gamma (Mus musculus); assay: Inhibition of PPARgamma in mouse RAW264.7 cells assessed as inhibition of LPS-induced JNK phosphorylation at 10 uM after 4 hrs by Western blot analysis; format: cell-based; in short: as §1

CCc1ccc(CCOc2ccc(/C=C3\OC(=O)C(Br)=C3Br)cc2)nc1
inhibition at 10 µM [1]: 43.6%

COc1cc(/C=C2\OC(=O)C(Cl)=C2Cl)ccc1OCCc1ccccn1
inhibition at 10 µM [1]: 38.9%

COc1cc(/C=C2\OC(=O)C(Cl)=C2Cl)ccc1OCc1ccccn1
inhibition at 10 µM [1]: 36.4%

COc1cc(/C=C2\OC(=O)C(Br)=C2Br)ccc1OCc1nc(C)c(C)nc1C
inhibition at 10 µM [1]: 37.2%

CCOc1cc(/C=C2\SC(=O)NC2=O)ccc1OCc1nc(C)c(C)nc1C
inhibition at 10 µM [1]: 30.7%

Cc1nc(C)c(COc2cccc(/C=C3\SC(=O)NC3=O)c2)nc1C
inhibition at 10 µM [1]: 23.5%

COc1cc(/C=C2\SC(=O)NC2=O)ccc1OCc1nc(C)c(C)nc1C
inhibition at 10 µM [1]: 24.9%

COc1cc(/C=C2\OC(=O)C(Br)=C2Br)ccc1OCc1ccccn1
inhibition at 10 µM [1]: 33.9%

CCOc1cc(/C=C2\OC(=O)C(Cl)=C2Cl)ccc1OCCc1ccccn1
inhibition at 10 µM [1]: 50.4%

CN(CCOc1ccc(CC2SC(=O)NC2=O)cc1)c1ccccn1 (stereo not given) [ROSIGLITAZONE]
Activity [2]: 631.3 pg/mL | inhibition [3]: tde | Activity [4]: 1293.8 pg/mL | Activity [5]: 3477.9 pg/mL | inhibition [6]: tde | Activity [7]: 8388.6 pg/mL | Activity [8]: 416.9 pg/mL | Activity [9]: 2783.9 pg/mL | viability at 48 h, 10 µM [10]: 99.7% | inhibition at 10 µM [1]: 16.7%

O=C1O/C(=C\c2ccc(OCCc3ccccn3)cc2)C(Cl)=C1Cl
inhibition at 10 µM [1]: 20.2%

CCOc1cc(/C=C2\OC(=O)C(Br)=C2Br)ccc1OCCc1ccc(CC)cn1
Activity [2]: 519.8 pg/mL | inhibition [11]: inactive | inhibition [3]: tde | inhibition [12]: Active | inhibition [13]: inactive | inhibition [14]: inactive | Activity [4]: 1044.2 pg/mL | Activity [5]: 902.2 pg/mL | inhibition [6]: tde | Activity [7]: 2360.2 pg/mL | inhibition [15]: Active | inhibition [16]: Active | Activity [8]: 323.8 pg/mL | Activity [9]: 598.1 pg/mL | inhibition [17]: inactive | viability at 48 h, 10 µM [10]: 93.1% | inhibition at 10 µM [1]: 80.1% | inhibition [18]: Active | inhibition [19]: inactive | inhibition [20]: Active
